Calls of active or inactive are those of the source. The calls are words filed in the database; no cut-off is given here.
Assays:
HUVEC = experiment: Cytotoxicity against HUVEC assessed as cell after 48 hrs by MTT assay; format: cell-based; details: Homo sapiens
Summary of the method: (§1)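 HUVEC (from fresh umbilical cords, gelatin-coated dishes, RPMI 1640 with 20% FBS, heparin, ECGF) and K562 (RPMI 1640, 10% FCS) were seeded at 7×10^3 per well. After 24 h, exposure for 48 h to compounds from 100 mM aqueous stock, final 1 mM down to 1×10^-6 mM. MTT read at 570/650 nm; untreated = 100%; IC50 from dose-response curves, mean of 2 experiments in triplicate.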

[1] = biological target: T1, HINT1 (adenosine 5'-monophosphoramidase) (Homo sapiens, UniProt P49773); experiment: Stability in human HeLa cell lysate assessed as HINT-1-mediated phosphoramidase activity by measuring compound remaining at 1 mM after 22 hrs by RP-HPLC analysis relative to control; format: ADME, cell-based; details: read-out: Stability
Summary of the method: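 HeLa lysate from confluent cells, sonicated in PBS with protease inhibitors. Substrate 1 mM in 20 mM Na-HEPES pH 7.2, 0.5 mM MgCl2, 22 h at 37 °C. Ice-quenched, heat-denatured, centrifuged. C18 RP-HPLC (acetonitrile 0–8% in 0.1 M TEAB pH 7.4) at 260 nm; intact substrate quantified by peak integration; mean ± SE of at least duplicate.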

K562 = experiment: Cytotoxicity against human K562 cells assessed as reduction of cell survival after 48 hrs by MTT assay; format: functional, cell-based; details: K562, 48 h; summary of the method: as §1
Escherichia coli [2] = experiment: Activity of Escherichia coli DNA polymerase 1 without 3' to 5'-exonucleolytic activity after 2 hrs by single base extension reaction based electrophoresis method
Summary of the method: (§2)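 Test compound with KF+ or KF- (1U) in 0.05 M Tris-HCl pH 8.0, 5 mM MgCl2, 1 mM DTT, 2 h at 37 °C, then heat-denatured. Read-out was 20% PAGE/7 M urea, autoradiography and quantitation of n+1 product; dCTP reaction served as control.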

CFPAC-1 [3] = experiment: Cytotoxicity against human CFPAC-1 cells assessed as reduction of cell survival after 72 hrs by MTT assay; format: functional, cell-based; details: CFPAC-1, 72 h
Summary of the method: (§3)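 HeLa seeded at 7×10^3 and CFPAC at 10^4 per well in RPMI 1640 with 10% FCS under 5% CO2. After 24 h, exposure to compounds (aqueous 100 mM stock; final 1 mM to 1×10^-6 mM) for 72 or 96 h. MTT 2 h, formazan dissolved in 20% SDS/50% DMF pH 4.7, A570/650. Untreated cells = 100%; IC50 from dose-response curves, 2 independent experiments in triplicate.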

Thermococcus sp. 9oN-7 = experiment: Inhibition of Thermococcus sp. 9oN-7 therminator DNA polymerase assessed as single base extended product level after 1 hr by single base extension reaction based electrophoresis method; parameters: concentration or dose not given beside the values
[4] = biological target: T1, HINT1 (adenosine 5'-monophosphoramidase); experiment: Stability in human K562 cell lysate assessed as HINT-1-mediated phosphoramidase activity by measuring compound remaining at 1 mM after 22 hrs by RP-HPLC analysis relative to control; format: ADME, cell-based; details: read-out: Stability
Summary of the method: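 K562 lysate from confluent cells, scraped and sonicated in PBS with protease inhibitors. Substrate 1 mM in 20 mM Na-HEPES pH 7.2, 0.5 mM MgCl2, with lysate protein, 22 h at 37 °C. Quenched on ice, heat-denatured, centrifuged. Supernatant analysed by C18 RP-HPLC (0–8% acetonitrile in 0.1 M TEAB pH 7.4, 20 min) at 260 nm. Peaks integrated; products identified by co-injection; mean ± SE, at least duplicate.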

[5] = Inhibition of Escherichia coli DNA polymerase 1 without 3' to 5'-exonucleolytic activity using dCTP as substrate assessed as single base extension reaction after 2 hrs
Summary of the method: (§4)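 Compound (0.4–2.0 mM; 1- to 5-fold over dCTP) added together with 0.4 mM dCTP in 0.05 M Tris-HCl pH 8.0, 5 mM MgCl2, 1 mM DTT, 2 h at 37 °C. The n+1 product was quantified after 20% PAGE/7 M urea and autoradiography; EC50 is the concentration giving 50% inhibition.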

[6] = Inhibition of Escherichia coli DNA polymerase 1 with 3' to 5'-exonucleolytic activity using dCTP as substrate assessed as single base extension reaction after 2 hrs; summary of the method: as §4
Escherichia coli [7] = experiment: Activity of Escherichia coli DNA polymerase 1 with 3' to 5'-exonucleolytic activity after 2 hrs by single base extension reaction based electrophoresis method; summary of the method: as §2
HeLa = experiment: Cytotoxicity against human HeLa cells assessed as reduction of cell survival after 96 hrs by MTT assay; format: functional, cell-based; summary of the method: as §3
[8] = biological target: Adenosine 5'-monophosphoramidase HINT1 (Oryctolagus cuniculus, UniProt P80912); experiment: Stability assessed as rabbit recombinant HINT1-mediated compound hydrolysis at 1 mM after 22 hrs by RP-HPLC analysis; format: ADME; details: 1000 µM
Summary of the method: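 Recombinant Hint-1 was expressed from pSGA02-HINT in E. coli BL21, purified on AMP-agarose, and dialysed into 20 mM Tris pH 7.5/150 mM NaCl. Substrate 1 mM in 20 mM Na-HEPES pH 7.2, 0.5 mM MgCl2 with rHint-1, 22 h at 37 °C. Analysed by C18 RP-HPLC at 260 nm via peak integration; mean ± SE of at least duplicate.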

[9] = Stability of the compound in ammonium acetate buffer at 20 mM at pH 3 to 11 after 2 to 24 hrs by RP-HPLC analysis; format: physicochemical; details: pH 3, 20000 µM
Summary of the method: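 Compounds at 20 mM in 0.1 M ammonium acetate buffered solutions, pH 3–11, kept at room temperature; sampled at 2, 8 and 24 h and monitored by RP-HPLC on a C18 column.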

CFPAC-1 [10] = experiment: Cytotoxicity against human CFPAC-1 cells assessed as reduction of cell survival after 96 hrs by MTT assay; format: functional, cell-based; details: CFPAC-1, 96 h; summary of the method: as §3

Adenosine 5'-monophosphoramidase HINT1, sequence (P80912 whole entry): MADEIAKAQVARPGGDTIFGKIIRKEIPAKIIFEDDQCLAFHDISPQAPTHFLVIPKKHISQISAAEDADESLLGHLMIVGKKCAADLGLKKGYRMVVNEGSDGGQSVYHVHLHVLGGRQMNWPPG
T1 sequence (P49773 whole entry): as the sequence (P80912 whole entry) above, with Q37R, A65V, A69D, K91N, N122H counted along it

Compound	IC50 (HUVEC)	remaining at 22 h, 1000 µM [1]	IC50 (K562)	Activity (Escherichia coli [2])	IC50 (CFPAC-1 [3])	Activity (Thermococcus sp. 9oN-7)	remaining at 22 h, 1000 µM [4]	EC50 [5]	EC50 [6]	Activity (Escherichia coli [7])	IC50 (HeLa)	Stability [8]	Stability [9]	IC50 (CFPAC-1 [10])
Nc1ccn([C@@H]2O[C@H](COP(=O)(O)NC(=O)c3cccnc3)[C@@H](O)C2(F)F)c(=O)n1	50 µM	95.5%	> 1000 µM	inactive	0.42 µM	100%	86.8%	520 µM	750 µM	inactive	1.4 µM	Stable	Stable	0.4 µM
CC(=O)NP(=O)(S)OC[C@H]1O[C@@H](n2ccc(N)nc2=O)C(F)(F)[C@@H]1O (stereo partly specified)	> 1000 µM	100%	500 µM	inactive	525 µM	100%	88.4%	> 2000 µM	> 2000 µM	inactive	700 µM	Stable	Stable	475 µM
Nc1ccn([C@@H]2O[C@H](COP(=O)(S)NC(=O)c3cccnc3)[C@@H](O)C2(F)F)c(=O)n1 (stereo partly specified)	> 1000 µM	100%	> 1000 µM	inactive	77.5 µM	100%	93.4%	130 µM	280 µM	inactive	500 µM	Stable	Stable	62.5 µM
CC(=O)NP(=O)(O)OC[C@H]1O[C@@H](n2ccc(N)nc2=O)C(F)(F)[C@@H]1O	0.09 µM	94.1%	0.5 µM	inactive	0.57 µM	100%	85.1%	510 µM	710 µM	inactive	1 µM	Stable	Stable	0.42 µM

Reference: ChEMBL document CHEMBL3232882, “N-Acyl-phosphoramidates as potential novel form of gemcitabine prodrugs” (Bioorg Med Chem, 2014)
